Measured values taken from ChEMBL document CHEMBL1155359 (Bioorg Med Chem Lett, 2009).
pIC50, pKi: −log10 of the molar value.

How the values were obtained:
hERG (KCNH2) = hERG (KCNH2) (Homo sapiens, UniProt Q12809); experiment: (§1) Inhibition of human ERG in L929 cells at 10 uM by whole cell patch-clamp assay; conditions: human
Histamine H1 receptor = Histamine H1 receptor (Homo sapiens, UniProt P35367); experiment: Displacement of [3H]pyrilamine from human recombinant histamine H1 receptor expressed in CHO cell by Betaplate scintillation counting; format: cell-based; conditions: for Ki: cho; for pKi: read-out: Ki
Chain of Histamine H1 receptor (P35367 whole entry): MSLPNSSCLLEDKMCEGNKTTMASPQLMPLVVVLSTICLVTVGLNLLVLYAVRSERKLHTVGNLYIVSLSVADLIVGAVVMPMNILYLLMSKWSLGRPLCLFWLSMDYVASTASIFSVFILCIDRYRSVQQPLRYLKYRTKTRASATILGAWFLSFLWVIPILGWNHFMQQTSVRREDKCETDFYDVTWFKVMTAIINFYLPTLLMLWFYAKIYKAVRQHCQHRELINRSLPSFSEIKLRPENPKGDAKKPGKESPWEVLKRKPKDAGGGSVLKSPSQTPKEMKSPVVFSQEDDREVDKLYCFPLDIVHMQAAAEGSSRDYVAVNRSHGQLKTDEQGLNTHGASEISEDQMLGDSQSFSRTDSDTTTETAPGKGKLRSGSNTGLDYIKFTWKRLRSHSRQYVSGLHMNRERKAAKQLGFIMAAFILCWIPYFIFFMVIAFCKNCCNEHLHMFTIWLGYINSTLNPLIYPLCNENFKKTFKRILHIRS

Cavia porcellus [1] = experiment: Antihistamine activity in iv dosed Hartley guinea pig assessed as inhibition of histamine-induced bronchoconstriction pretreated before histamine challenge; format: functional
Summary of the method: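 Guinea pig in vivo antihistamine test; potency is reported as an ED50 in mg/kg.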

Cavia porcellus [2] = experiment: Cardiovascular toxicity in iv dosed Hartley guinea pig QTc prolongation after 30 mins by ECG; format: organism-based; conditions: in vivo, 0.5 h
Summary of the method: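 Guinea pig in vivo QTc test; potency is reported as the minimum effective dose (MED) in mg/kg.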

Cavia porcellus [3] = experiment: Cardiovascular toxicity in Hartley guinea pig assessed as QTc prolongation at 100 mg/kg, iv after 30 mins by ECG; format: organism-based; set-up: dose 100 mg/kg, route intravenous; conditions: in vivo, 0.5 h
[4] = target: T1, Voltage-gated inwardly rectifying potassium channel KCNH2 (Homo sapiens, UniProt Q12809); experiment: Inhibition of human ERG in L929 cells by whole cell patch-clamp assay
T1 sequence (Q12809 whole entry): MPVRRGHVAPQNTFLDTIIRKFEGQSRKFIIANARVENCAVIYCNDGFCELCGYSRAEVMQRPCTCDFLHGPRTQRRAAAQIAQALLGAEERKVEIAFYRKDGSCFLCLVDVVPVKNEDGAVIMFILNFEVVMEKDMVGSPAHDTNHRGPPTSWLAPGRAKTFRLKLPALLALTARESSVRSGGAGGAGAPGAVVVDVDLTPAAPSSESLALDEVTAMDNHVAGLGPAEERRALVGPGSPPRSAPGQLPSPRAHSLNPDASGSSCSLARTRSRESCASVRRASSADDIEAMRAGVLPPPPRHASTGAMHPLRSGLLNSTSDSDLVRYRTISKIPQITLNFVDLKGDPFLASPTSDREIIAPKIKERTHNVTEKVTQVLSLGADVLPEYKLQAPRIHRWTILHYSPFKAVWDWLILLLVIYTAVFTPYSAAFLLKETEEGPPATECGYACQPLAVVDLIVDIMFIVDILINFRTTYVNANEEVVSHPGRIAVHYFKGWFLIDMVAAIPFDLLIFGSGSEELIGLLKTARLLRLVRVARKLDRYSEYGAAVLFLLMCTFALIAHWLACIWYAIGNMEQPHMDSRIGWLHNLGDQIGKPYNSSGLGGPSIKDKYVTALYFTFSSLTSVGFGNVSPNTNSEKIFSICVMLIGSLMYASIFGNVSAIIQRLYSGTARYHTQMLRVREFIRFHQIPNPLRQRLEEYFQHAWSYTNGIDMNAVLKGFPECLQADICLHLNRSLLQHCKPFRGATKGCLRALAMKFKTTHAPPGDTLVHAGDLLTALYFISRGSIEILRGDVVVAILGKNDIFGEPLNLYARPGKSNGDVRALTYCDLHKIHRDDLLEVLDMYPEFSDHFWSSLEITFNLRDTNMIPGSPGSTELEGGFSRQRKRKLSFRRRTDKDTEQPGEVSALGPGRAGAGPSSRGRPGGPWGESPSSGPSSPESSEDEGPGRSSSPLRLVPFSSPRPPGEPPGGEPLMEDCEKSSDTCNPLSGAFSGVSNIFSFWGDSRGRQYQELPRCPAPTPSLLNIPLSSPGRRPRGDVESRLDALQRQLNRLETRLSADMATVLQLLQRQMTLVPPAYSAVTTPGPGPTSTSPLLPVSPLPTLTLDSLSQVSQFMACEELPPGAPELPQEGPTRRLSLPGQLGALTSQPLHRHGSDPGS

[5] = target: T1, Voltage-gated inwardly rectifying potassium channel KCNH2; experiment: as §1
Cavia porcellus [6] = experiment: Cardiovascular toxicity in Hartley guinea pig assessed as QTc prolongation at 50 mg/kg, iv after 30 mins by ECG; format: organism-based; set-up: dose 50 mg/kg, route intravenous; conditions: in vivo, 0.5 h
[7] = L929 cells expressing human ERG

Chain of hERG (KCNH2) (Q12809 whole entry): as above

SMILES | inhibition at 10 µM (hERG (KCNH2); [7]) | pKi (Histamine H1 receptor) | further results
Cc1ccc(CCCCN2CCC(CO)CC2)cc1 | 54% | – | Ki (Histamine H1 receptor): Not Active
Cc1ccc(CCCCN2CCC(C(O)c3ccccc3)CC2)cc1 (stereo not given) | 97% | 6.92 | –
CC(C)(C)c1ccc(C(O)CCCN2CCC(C(O)(c3ccccc3)c3ccccc3)CC2)cc1 (racemic) [TERFENADINE] | – | – | ED50 (Cavia porcellus [1]): 0.8 mg/kg; MED (Cavia porcellus [2]): 0.03 mg/kg
Cc1ccc(CCCCC2CCC(C(O)(c3ccccc3)c3ccccc3)CC2)cc1 (stereo not given) | 35% | – | Ki (Histamine H1 receptor): Not Active
Cc1ccc(CCN2CCC(C(O)(c3ccccc3)c3ccccc3)CC2)cc1 | 100% | 7.19 | –
Cc1ccc(CCCC(=O)N2CCC(C(O)(c3ccccc3)c3ccccc3)CC2)cc1 | 11% | – | Ki (Histamine H1 receptor): Not Active
Cc1ccc(CCCCN2CCC(C(O)(c3ccccc3)c3ccccc3)CC2)cc1 | – | 7.41 | ED50 (Cavia porcellus [1]): 0.9 mg/kg; MED (Cavia porcellus [2]): 0.1 mg/kg
Cc1ccc(CCCN2CCC(C(O)(c3ccccc3)c3ccccc3)CC2)cc1 | – | 6.81 | –
CC1CCC(CCCCN2CCC(C(O)(c3ccccc3)c3ccccc3)CC2)CC1 (stereo not given) | 85% | 7.21 | –
CC(C)(C(=O)O)c1ccc(C(O)CCCN2CCC(C(O)(c3ccccc3)c3ccccc3)CC2)cc1 (racemic) [FEXOFENADINE] | – | – | ED50 (Cavia porcellus [1]): 0.08 mg/kg; MED (Cavia porcellus [2]): Not Active; MED (Cavia porcellus [3]): > 100 mg/kg
O=C(O)c1ccc(CCCCN2CCC(C(O)(c3ccccc3)c3ccccc3)CC2)cc1 | – | 6.69 | pIC50 [4]: 4.96; pIC50 [5]: 4.96; inhibition at 10 µM (hERG (KCNH2); l929): 56%; ED50 (Cavia porcellus [1]): 0.1 mg/kg; MED (Cavia porcellus [2]): Not Active; MED (Cavia porcellus [6]): > 50 mg/kg
Cc1ccc(CN2CCC(C(O)(c3ccccc3)c3ccccc3)CC2)cc1 | 100% | 7.80 | –
OC(c1ccccc1)(c1ccccc1)C1CCNCC1 [AZACYCLONOL] | – | 6.18 | –
Cc1ccc(CCCCN2CCCCC2)cc1 | 71% | 5.49 | –
COC(=O)c1ccc(CCCCN2CCC(C(O)(c3ccccc3)c3ccccc3)CC2)cc1 | 100% | 7.70 | –
